Each block holds one compound with its values, some of them ahead of it.
Experiments:
[1] = target: Sodium/potassium-transporting ATPase; assay: In vitro inhibitory concentration against dog kidney Na+/K+ ATPase; format: protein-complex assay, Canis lupus familiaris
Outline: (§1)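 Na+,K+-ATPase isolated and purified from dog kidney. Inhibition measured as percent hydrolysis of 32P-ATP with versus without compound. […] Single-concentration entries report percent inhibition at the stated concentration. Compounds tested within 1–4 h of dissolution.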

[2] = target: Sodium/potassium-transporting ATPase subunit alpha-1 (Canis lupus familiaris, UniProt P50997); assay: In vitro inhibitory concentration against dog kidney Na+,K+-ATPase
Outline: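 Na+,K+-ATPase isolated and purified from dog kidney. Inhibition measured as percent hydrolysis of 32P-ATP with versus without compound. Single-concentration entries report percent inhibition at the stated concentration. Compounds tested within 1–4 h of dissolution.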

[3] = Compound at 100 uM was tested in vitro for the inhibition of dog kidney Na+/K+ ATPase; conditions: Canis lupus familiaris, target entry is the homologue from another species; outline: as §1
[4] = Percent increase in force of contraction in vitro determined using electrically driven guinea pig left atrium.; format: functional; conditions: Cavia porcellus, Cardiac atrium
Outline: (§2)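 Isolated guinea pig atria in solution bubbled with 95% O2/5% CO2, field-stimulated by platinum electrodes at 1 Hz (1 ms square pulses, twice threshold voltage). After 60 min equilibration, cumulative concentrations added, each held until maximal response or arrhythmia.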

[5] = In vitro maximum inotropic effect on contractile force of an electrically driven guinea pig left atrium.; format: functional, Cavia porcellus, Cardiac atrium; outline: as §2
Cavia porcellus = organism: Cavia porcellus; assay: Concentration producing 50% of the maximal increase in the force of contraction in isolated guinea pig left atrium; format: functional; conditions: Cardiac atrium; outline: as §2

SMILES: CO/N=C/[C@H]1CC[C@]2(O)[C@@H]3CC[C@@H]4C[C@@H](O)CC[C@]4(C)[C@H]3CC[C@]12C
IC50 [1]: 32 µM

IC50 [1]: > 100 µM
SMILES: CN(C)CCCO/N=C1\CC[C@]2(O)[C@@H]3CC[C@@H]4C[C@@H](O)CC[C@]4(C)[C@H]3CC[C@]12C

SMILES: C/C(C=O)=C\[C@H]1CC[C@]2(O)[C@@H]3CC[C@@H]4C[C@@H](O)CC[C@]4(C)[C@H]3CC[C@]12C
IC50 [2]: 1.58 µM

SMILES: CN(C)CCON(C)C[C@H]1CC[C@]2(O)[C@@H]3CC[C@@H]4C[C@@H](O)CC[C@]4(C)[C@H]3CC[C@]12C
inhibition [3]: 20%
IC50 [1]: > 100 µM

SMILES: C[C@]12CC[C@H](O)C[C@H]1CC[C@@H]1[C@@H]2CC[C@]2(C)[C@@H](/C=C/C=N\OCC(=O)O)CC[C@]12O
inhibition [3]: 40%
IC50 [1]: > 100 µM

SMILES: C[C@]12CC[C@H](O)C[C@H]1CC[C@@H]1[C@@H]2CC[C@]2(C)[C@@H](CCCCCCCN)CC[C@]12O
IC50 [2]: 1.25 µM
Emax [4]: 43%
Concentration giving maximal inotropic effect [5]: 100 µM

SMILES: CN(C)CCCCO/N=C/[C@H]1CC[C@]2(O)[C@@H]3CC[C@@H]4C[C@@H](O)CC[C@]4(C)[C@H]3CC[C@]12C
IC50 [1]: 2 µM
Emax [4]: 214%
EC50 (Cavia porcellus): 4.7 µM

IC50 [1]: > 100 µM
SMILES: CN(C)CCO/N=C1\CC[C@]2(O)[C@@H]3CC[C@@H]4C[C@@H](O)CC[C@]4(C)[C@H]3CC[C@]12C

SMILES: CONC/C=C/[C@H]1CC[C@]2(O)[C@@H]3CC[C@@H]4C[C@@H](O)CC[C@]4(C)[C@H]3CC[C@]12C
IC50 [1]: 40 µM

SMILES: CN(C)CCONC[C@H]1CC[C@]2(O)[C@@H]3CC[C@@H]4C[C@@H](O)CC[C@]4(C)[C@H]3CC[C@]12C.Cl.Cl
IC50 [1]: 50 µM
Emax [4]: 18%
Concentration giving maximal inotropic effect [5]: 300 µM

SMILES: CO/N=C/C(C)=C/[C@H]1CC[C@]2(O)[C@@H]3CC[C@@H]4C[C@@H](O)CC[C@]4(C)[C@H]3CC[C@]12C
IC50 [1]: 10 µM

SMILES: C[C@]12CC[C@H](O)C[C@H]1CC[C@@H]1[C@@H]2CC[C@]2(C)[C@@H](/C=N/OCC(=O)O)CC[C@]12O
inhibition [3]: 0%
IC50 [1]: > 100 µM

SMILES: C[C@]12CC[C@H](O)C[C@H]1CC[C@@H]1[C@@H]2CC[C@]2(C)[C@@H](/C=C/C=N/OCCN)CC[C@]12O
IC50 [1]: 0.02 µM
Emax [4]: 155%
EC50 (Cavia porcellus): 0.05 µM
Concentration giving maximal inotropic effect [5]: 0.3 µM

SMILES: C[C@]12CC[C@H](O)C[C@H]1CC[C@@H]1[C@@H]2CC[C@]2(C)[C@@H](CNOCCN)CC[C@]12O.Cl.Cl
IC50 [1]: 1.58 µM
Emax [4]: 135%
EC50 (Cavia porcellus): 8 µM
Concentration giving maximal inotropic effect [5]: 100 µM

SMILES: CCCO/N=C/C=C/[C@H]1CC[C@]2(O)[C@@H]3CC[C@@H]4C[C@@H](O)CC[C@]4(C)[C@H]3CC[C@]12C
IC50 [1]: 10 µM

SMILES: CONCCC[C@H]1CC[C@]2(O)[C@@H]3CC[C@@H]4C[C@@H](O)CC[C@]4(C)[C@H]3CC[C@]12C
inhibition [3]: 40%
IC50 [1]: > 100 µM

SMILES: C[C@]12CC[C@H](O)C[C@H]1CC[C@@H]1[C@@H]2CC[C@]2(C)[C@@H](CCC=O)CC[C@]12O
IC50 [2]: 40 µM

SMILES: C[C@]12CC[C@H](O)C[C@H]1CC[C@@H]1[C@@H]2CC[C@]2(C)[C@@H](CNOCCCN)CC[C@]12O
IC50 [1]: 0.4 µM
Emax [4]: 237%
EC50 (Cavia porcellus): 3.9 µM

SMILES: C[C@]12CC[C@H](O)C[C@H]1CC[C@@H]1[C@@H]2CC[C@]2(C)[C@@H](/C=C/C=N/OCCO)CC[C@]12O
IC50 [1]: 6.3 µM
Emax [4]: 179%
EC50 (Cavia porcellus): 39 µM
Concentration giving maximal inotropic effect [5]: 300 µM

SMILES: C[C@]12CC[C@H](O)C[C@H]1CC[C@@H]1[C@@H]2CC[C@]2(C)[C@@H](CCCNOCCN)CC[C@]12O
IC50 [1]: 1 µM
Emax [4]: 71%
EC50 (Cavia porcellus): 12 µM

SMILES: C[C@]12CC[C@H](O)C[C@H]1CC[C@@H]1[C@@H]2CC[C@]2(C)[C@@H](/C=C/C=C/CCN)CC[C@]12O
IC50 [1]: 0.08 µM
Emax [4]: 98%
EC50 (Cavia porcellus): 0.38 µM

SMILES: C[C@]12CC[C@H](O)C[C@H]1CC[C@@H]1[C@@H]2CC[C@]2(C)[C@@H](C=O)CC[C@]12O
IC50 [2]: 25 µM
Emax [4]: 79%
EC50 (Cavia porcellus): 11 µM
Concentration giving maximal inotropic effect [5]: 300 µM

SMILES: CC(/C=N/OCCN(C)C)=C\[C@H]1CC[C@]2(O)[C@@H]3CC[C@@H]4C[C@@H](O)CC[C@]4(C)[C@H]3CC[C@]12C.O=C(O)/C=C/C(=O)O
IC50 [1]: 0.06 µM
Emax [4]: 146%
EC50 (Cavia porcellus): 0.07 µM
Concentration giving maximal inotropic effect [5]: 0.3 µM

IC50 [1]: 12.5 µM
SMILES: CN(C)CCO/N=C\C=C1/CC[C@]2(O)[C@@H]3CC[C@@H]4C[C@@H](O)CC[C@]4(C)[C@H]3CC[C@]12C

IC50 [1]: > 100 µM
SMILES: C[C@]12CC[C@H](O)C[C@H]1CC[C@@H]1[C@@H]2CC[C@]2(C)/C(=C/C=N\OCCCN)CC[C@]12O

SMILES: CC(/C=N/OCCO)=C\[C@H]1CC[C@]2(O)[C@@H]3CC[C@@H]4C[C@@H](O)CC[C@]4(C)[C@H]3CC[C@]12C
IC50 [1]: 7.9 µM
Emax [4]: 175%
EC50 (Cavia porcellus): 23 µM
Concentration giving maximal inotropic effect [5]: 300 µM

IC50 [1]: > 100 µM
SMILES: CN(C)CCCCO/N=C1\CC[C@]2(O)[C@@H]3CC[C@@H]4C[C@@H](O)CC[C@]4(C)[C@H]3CC[C@]12C

SMILES: CN(C)CCCO/N=C/C=C1\CC[C@]2(O)[C@@H]3CC[C@@H]4C[C@@H](O)CC[C@]4(C)[C@H]3CC[C@]12C
IC50 [1]: 160 µM

SMILES: C[C@]12CC[C@H](O)C[C@H]1CC[C@@H]1[C@@H]2CC[C@]2(C)[C@@H](/C=C/C=O)CC[C@]12O
IC50 [2]: 0.25 µM
Emax [4]: 45%
EC50 (Cavia porcellus): 4 µM

SMILES: CC(/C=N/OCCCCN)=C\[C@H]1CC[C@]2(O)[C@@H]3CC[C@@H]4C[C@@H](O)CC[C@]4(C)[C@H]3CC[C@]12C
IC50 [1]: 1.26 µM
Emax [4]: 106%
EC50 (Cavia porcellus): 4 µM

SMILES: CN(C)CCCO/N=C/[C@H]1CC[C@]2(O)[C@@H]3CC[C@@H]4C[C@@H](O)CC[C@]4(C)[C@H]3CC[C@]12C
IC50 [1]: 0.25 µM
Emax [4]: 235%
EC50 (Cavia porcellus): 1.3 µM

SMILES: CCCO/N=C/C(C)=C/[C@H]1CC[C@]2(O)[C@@H]3CC[C@@H]4C[C@@H](O)CC[C@]4(C)[C@H]3CC[C@]12C
inhibition [3]: 40%
IC50 [1]: > 10 µM

SMILES: C[C@]12CC[C@H](O)C[C@H]1CC[C@@H]1[C@@H]2CC[C@]2(C)[C@@H](/C=N/OCCN)CC[C@]12O
IC50 [1]: 0.16 µM
Emax [4]: 145%
EC50 (Cavia porcellus): 0.62 µM

SMILES: CN(C)CCO/N=C/[C@H]1CC[C@]2(O)[C@@H]3CC[C@@H]4C[C@@H](O)CC[C@]4(C)[C@H]3CC[C@]12C
IC50 [1]: 1 µM
Emax [4]: 39%

SMILES: CN(C)CCO/N=C/C[C@H]1CC[C@]2(O)[C@@H]3CC[C@@H]4C[C@@H](O)CC[C@]4(C)[C@H]3CC[C@]12C
IC50 [1]: 0.63 µM
Emax [4]: 73%
EC50 (Cavia porcellus): 1.8 µM

IC50 [1]: 2 µM
EC50 (Cavia porcellus): 18 µM
SMILES: C[C@]12CC[C@H](O)C[C@H]1CC[C@@H]1[C@@H]2CC[C@]2(C)/C(=C/C=N\OCCN)CC[C@]12O
Emax [4]: 136%
Concentration giving maximal inotropic effect [5]: 100 µM

IC50 [1]: > 100 µM
SMILES: C[C@]12CC[C@H](O)C[C@H]1CC[C@@H]1[C@@H]2CC[C@]2(C)/C(=N/OCCN)CC[C@]12O

SMILES: C[C@]12CC[C@H](O)C[C@H]1CC[C@@H]1[C@@H]2CC[C@]2(C)[C@@H](/C=C/C=C/CCCN)CC[C@]12O
IC50 [2]: 0.32 µM
Emax [4]: 73%
EC50 (Cavia porcellus): 0.035 µM
Concentration giving maximal inotropic effect [5]: 0.1 µM

SMILES: CN(C)CCO/N=C/C=C/C=C/[C@H]1CC[C@]2(O)[C@@H]3CC[C@@H]4C[C@@H](O)CC[C@]4(C)[C@H]3CC[C@]12C.O=C(O)C(=O)O
IC50 [2]: 6.3 µM
Emax [4]: 145%
EC50 (Cavia porcellus): 20 µM
Concentration giving maximal inotropic effect [5]: 100 µM

SMILES: C[C@]12CC[C@H](O)C[C@H]1CC[C@@H]1[C@@H]2CC[C@]2(C)[C@@H](C3=CC(=O)OC3)CC[C@]12O [DIGITOXIGENIN]
Emax [4]: 200%
EC50 (Cavia porcellus): 0.57 µM
Concentration giving maximal inotropic effect [5]: 3 µM

SMILES: CO/N=C/C=C/[C@H]1CC[C@]2(O)[C@@H]3CC[C@@H]4C[C@@H](O)CC[C@]4(C)[C@H]3CC[C@]12C
IC50 [1]: 4 µM

SMILES: C[C@]12CC[C@H](O)C[C@H]1CC[C@@H]1[C@@H]2CC[C@]2(C)[C@@H](CC/C=N\OCCN)CC[C@]12O
IC50 [1]: 0.08 µM
Emax [4]: 70%
EC50 (Cavia porcellus): 1.1 µM

SMILES: CONC[C@H]1CC[C@]2(O)[C@@H]3CC[C@@H]4C[C@@H](O)CC[C@]4(C)[C@H]3CC[C@]12C
IC50 [1]: 79 µM
